Tests used:
[1] = Growth inhibition of human A549 cells after 48 hrs by SRB assay; assay type: functional; details: A549, 48 h
[2] = Cytotoxicity against human NCI-H460 cells assessed as decrease in cell viability after 72 hrs by MTT assay; assay type: functional, cell-based; details: NCI-H460, 72 h
Summary of the method: (§1)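 Cells kept in RPMI 1640 with 10% FBS at 37 °C, 5% CO2, passaged every 2-3 days; seeded at 5,000-7,000 cells/well and left 24 h. Compounds dissolved in 1% DMSO, diluted in fresh medium to 1, 4, 16 and 32 µM, added in sextuplicate; 72 h exposure. MTT added for 3-4 h, medium removed, DMSO added for 15 min at 37 °C, OD read at 540 nm.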

[3] = Cytotoxicity against human NCI-H1975 cells assessed as decrease in cell viability after 72 hrs by MTT assay; assay type: functional, cell-based; details: NCI-H1975, 72 h; summary of the method: as §1
[4] = Cytotoxicity against human HCC827 cells assessed as decrease in cell viability after 72 hrs by MTT assay; assay type: functional, cell-based; details: HCC827, 72 h; summary of the method: as §1
[5] = Cytotoxicity against human A549 cells assessed as decrease in cell viability after 72 hrs by MTT assay; assay type: functional, cell-based; details: A549, 72 h; summary of the method: as §1
[6] = Cytotoxicity against human NCI-H226 cells assessed as cell growth at 10 uM after 48 hrs by SRB assay relative to control; assay type: functional; details: NCI-H226, 48 h, read-out: Activity
[7] = Cytotoxicity against human HOP92 cells assessed as cell growth at 10 uM after 48 hrs by SRB assay relative to control; assay type: functional; details: HOP-92, 48 h, read-out: Activity
[8] = Cytotoxicity against human A549 cells assessed as cell growth at 10 uM after 48 hrs by SRB assay relative to control; assay type: functional; details: A549, 48 h, read-out: Activity
[9] = Cytotoxicity against human EKVX cells assessed as cell growth at 10 uM after 48 hrs by SRB assay relative to control; assay type: functional; details: read-out: Activity
[10] = Cytotoxicity against human HOP62 cells assessed as cell growth at 10 uM after 48 hrs by SRB assay relative to control; assay type: functional; details: HOP-62, 48 h, read-out: Activity
[11] = Cytotoxicity against human NCI-H23 cells assessed as cell growth at 10 uM after 48 hrs by SRB assay relative to control; assay type: functional; details: NCI-H23, 48 h, read-out: Activity
[12] = Cytotoxicity against human NCI-H322M cells assessed as cell growth at 10 uM after 48 hrs by SRB assay relative to control; assay type: functional; details: read-out: Activity
[13] = Cytotoxicity against human NCI-H460 cells assessed as cell growth at 10 uM after 48 hrs by SRB assay relative to control; assay type: functional; details: NCI-H460, 48 h, read-out: Activity
[14] = Cytotoxicity against human NCI-H522 cells assessed as cell growth at 10 uM after 48 hrs by SRB assay relative to control; assay type: functional; details: NCI-H522, 48 h, read-out: Activity
[15] = Growth inhibition of human EKVX cells after 48 hrs by SRB assay; assay type: functional
[16] = Growth inhibition of human HOP62 cells after 48 hrs by SRB assay; assay type: functional; details: HOP-62, 48 h
[17] = Growth inhibition of human HOP92 cells after 48 hrs by SRB assay; assay type: functional; details: HOP-92, 48 h
[18] = Growth inhibition of human NCI-H226 cells after 48 hrs by SRB assay; assay type: functional; details: NCI-H226, 48 h
[19] = Growth inhibition of human NCI-H23 cells after 48 hrs by SRB assay; assay type: functional; details: NCI-H23, 48 h
[20] = Growth inhibition of human NCI-H322M cells after 48 hrs by SRB assay; assay type: functional
[21] = Growth inhibition of human NCI-H460 cells after 48 hrs by SRB assay; assay type: functional; details: NCI-H460, 48 h
[22] = Growth inhibition of human NCI-H522 cells after 48 hrs by SRB assay; assay type: functional; details: NCI-H522, 48 h
Mus musculus [23] = assay: Toxicity in C57BL/6 mouse assessed as weight loss at 20 mg/kg, ip measured on day 2; assay type: organism-based; details: in vivo
Summary of the method: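 Male C57BL/6 mice, 8 weeks old, 3 per cage, 12 h light/dark, food and water ad libitum, acclimated 5 days. Single IP dose on day 0 of 100 µL of 4 mg/mL in 20% 2-HPβCD in sterile PBS (~20 mg/kg assuming 20 g mice). Vehicle controls got 100 µL 20% 2-HPβCD/PBS IP on days 0, 7, 14, 21, 25. Weighed and monitored daily.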

Mus musculus [24] = assay: Toxicity in C57BL/6 mouse assessed as increase in body mass at 20 mg/kg, ip measured after 16 days; assay type: organism-based; details: in vivo, 384 h
Summary of the method: (§2)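 Male C57BL/6 mice, eight weeks old, housed three per cage on a 12 h light/dark cycle with food and water ad libitum, acclimated 5 days. Single IP injection on day 0 of 100 µL of a 4 mg/mL solution (0.4 mg, ~20 mg/kg assuming 20 g mice) in 20% 2-HPβCD sterile PBS. Vehicle controls were injected on days 0, 7, 14, 21 and 25. Mice were monitored and weighed daily.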

[25] = Toxicity in C57BL/6 mouse assessed as mouse survival rate at 20 mg/kg, ip measured after 16 days; assay type: organism-based; details: in vivo; summary of the method: as §2
[26] = Aqueous solubility of the compound; assay type: physicochemical
[27] = read-out: LC50 (the source's name)

## COCCOCCOCc1n(Cc2ccc3ccccc3n2)c2ccccc2[n+]1Cc1ccc2ccccc2c1.[Br-]
[1]
  GI50: 748 nM
  LC50: 37100 nM
  TGI: 10600 nM
[2]
  IC50: 3000 nM
[3]
  IC50: < 1000 nM
[4]
  IC50: 6000 nM
[5]
  IC50: 3000 nM
[6]
  growth at 10 µM: 28.1%
[7]
  growth at 10 µM: -18.2%
[8]
  growth at 10 µM: 22.5%
[9]
  growth at 10 µM: 31%
[10]
  growth at 10 µM: 11.7%
[11]
  growth at 10 µM: 1.03%
[12]
  growth at 10 µM: 26.8%
[13]
  growth at 10 µM: 7.94%
[14]
  growth at 10 µM: 0.79%
[15]
  GI50: 1270 nM
  LC50: 50900 nM
  TGI: 10800 nM
[16]
  GI50: 468 nM
  TGI: 2520 nM
[16]; [27]
  CC50: 9530 nM
[17]
  GI50: 207 nM
  LC50: 5220 nM
  TGI: 718 nM
[18]
  GI50: 874 nM
  LC50: 45200 nM
  TGI: 4830 nM
[19]
  GI50: 386 nM
  LC50: 53500 nM
  TGI: 10300 nM
[20]
  GI50: 1080 nM
  TGI: 7090 nM
[20]; [27]
  CC50: 28600 nM
[21]
  GI50: 424 nM
  LC50: 5700 nM
  TGI: 1560 nM
[22]
  GI50: 248 nM
  TGI: 936 nM
[22]; [27]
  CC50: 4590 nM
Mus musculus [23]
  Activity: Toxic
Mus musculus [24]
  Activity: 6%
[25]
  survival at 384 h: 33%
[26]
  solubility: 1900 µg/mL

Source: ChEMBL document CHEMBL3868630, “Synthesis, anti-proliferative activity, SAR study, and preliminary in vivo toxicity study of substituted N,N'-bis(arylmethyl)benzimidazolium salts against a panel of non-small cell lung cancer cell lines” (Bioorg Med Chem, 2017)
